By IC50 is commonly meant the concentration that inhibits the measured activity by half. Low readings indicate inhibition by little substance, high ones a need for much substance.

For one experiment, the system named is NCI-H1975. In words: Antiproliferative activity against human NCI-H1975 cells after 48 hrs by MTT assay. It is filed as functional, cell-based. The following applies: NCI-H1975, 48 h. The procedure, abridged: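 Cells seeded at 3×10³/well and grown 24 h, then exposed 48 h to six final concentrations, twofold steps down from 30. MTT (5 mg/mL) was added for 2–4 h at 37 °C. Supernatant was removed, formazan dissolved in DMSO, and OD read at 570 nm. Results are given as IC50, or as percent inhibition where IC50 exceeds the top concentration. At least three runs.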
In general terms: Tetrazolium dyes change colour on reduction, which living cells bring about.

The subject of experiment [1] is HCT-116. In words: Cell cycle arrest in human HCT116 cells assessed as accumulation at S phase at 10 uM after 48 hrs by propidium iodide staining-based flow cytometric method (reference value: 34.83%). It is filed as functional. (In general: A flow cytometer gives signals particle by particle.)
The test system of experiment [2] is HCT-116. In words: Cell cycle arrest in human HCT116 cells assessed as accumulation at sub G1 phase at 12.5 uM after 48 hrs by propidium iodide staining-based flow cytometric method (reference value: 0.86%). It is filed as functional.
Experiment [3] relates to HCT-116. Briefly: Induction of apoptosis in human HCT116 cells assessed as early apoptotic cells at 7.5 uM after 24 hrs by annexin V-FITC/propidium iodide staining-based flow cytometric method (reference value: 1.9%). It counts as functional.
Experiment [4] concerns HCT-116. Briefly: Induction of apoptosis in human HCT116 cells assessed as viable cells at 10 uM after 24 hrs by annexin V-FITC/propidium iodide staining-based flow cytometric method (reference value: 93.48%). The following applies: HCT-116, 24 h, read-out: Activity. It counts as functional. The procedure, abridged:
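HCT116 cells seeded at 1×10⁶ cells/mL in 6-well plates for 24 h, then exposed to 0, 7.5, 10 or 12.5 μM for a further 24 h or 48 h. Cells washed twice in PBS, then stained with Annexin V-FITC plus PI (100 μg/mL stock) in binding buffer (10 mM HEPES, pH 7.4, 2.5 mM CaCl₂) for 30 min at room temperature in the dark. Early and late apoptotic fractions gated by flow cytometry.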

The subject of experiment [5] is HCT-116. In words: Induction of apoptosis in human HCT116 cells assessed as late apoptotic cells at 12.5 uM after 48 hrs by annexin V-FITC/propidium iodide staining-based flow cytometric method (reference value: 1.06%). It is filed as functional.
For experiment [6], the target named is E3 ubiquitin-protein ligase Mdm2 (Homo sapiens) (UniProt Q00987). Briefly: Inhibition of MDM2-mediated p53 degradation in human HCT116 cells assessed as increase in MDM2 levels at 7.5 to 12.5 uM after 24 hrs by Western blot method. It counts as cell-based. The procedure, abridged: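 Treated HCT116 cells lysed on ice in RIPA buffer with 1% protease inhibitor cocktail. Lysates cleared at 13000 g for 20 min at 4 °C and protein measured by BCA. Equal protein amounts run on SDS-PAGE, transferred to PVDF and probed with primary then HRP secondary antibodies. Bands detected by enhanced chemiluminescence; 24 h treatment.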
Sequence of E3 ubiquitin-protein ligase Mdm2 (Homo sapiens) (Q00987 whole entry, looked up): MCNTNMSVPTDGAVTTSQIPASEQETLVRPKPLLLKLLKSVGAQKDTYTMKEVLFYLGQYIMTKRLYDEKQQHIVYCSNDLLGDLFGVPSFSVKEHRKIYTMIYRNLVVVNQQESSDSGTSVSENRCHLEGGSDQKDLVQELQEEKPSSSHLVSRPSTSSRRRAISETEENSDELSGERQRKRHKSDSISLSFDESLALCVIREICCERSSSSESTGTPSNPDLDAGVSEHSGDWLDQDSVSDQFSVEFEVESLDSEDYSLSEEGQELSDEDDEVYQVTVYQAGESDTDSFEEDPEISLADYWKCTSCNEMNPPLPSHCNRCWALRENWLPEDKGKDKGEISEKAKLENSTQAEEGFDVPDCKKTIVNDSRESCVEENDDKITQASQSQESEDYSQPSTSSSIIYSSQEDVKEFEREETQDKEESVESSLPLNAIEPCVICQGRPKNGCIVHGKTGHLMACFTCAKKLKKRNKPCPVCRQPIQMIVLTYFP
On the technique in general: A western blot detects proteins with antibodies after separation by electrophoresis.

Molecules are shown by their SMILES. Calls of active or inactive are those of the source. No cut-off for these calls is given here.

For the molecule `C[C@@H]1Oc2ccc3ccccc3c2[C@@H]2[C@@H]1C=C(C=O)[C@@H](C)[C@]21C(=O)Nc2ccccc21`, the IC50 in the experiment with NCI-H1975 is 13.7 µM. Also, the Activity with HCT-116 [1] was 18.5%; in the experiment with HCT-116 [2] it was 64.26%; in the experiment on HCT-116 [3] it was 3.78%; in the experiment on HCT-116 [5], 18.89%. Moreover, the viability at 10 µM in the experiment on HCT-116 [4] is 76.1%. In addition, the inhibition result in experiment [6] was “Active”.

The values above are taken from ChEMBL document CHEMBL4000211, “Discovery of novel polycyclic spiro-fused carbocyclicoxindole-based anticancer agents” (Eur J Med Chem, 2017).
